Experimental data: ChEMBL document CHEMBL1124260, “Synthesis and antitumor activity of quaternary ellipticine glycosides, a series of novel and highly active antitumor agents” (1988)

How the values were obtained:
Assay type in all cases: functional
[1] = tested on: Mus musculus; assay: Number of survivors out of 6 ip implanted L1210 leukemia mouse tested after 80 days at 20 mg/kg; details: route intraperitoneal
How it was run: (§1)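 Female BDF1 mice implanted ip with ascitic fluid holding 10^5 L1210 cells. Saline-dissolved drug given ip daily on days 1-5, starting 24 h after implant. Six mice per dose group, followed 80 days. Survivors/total counted at day 80; ILS % from mean survival time vs controls.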

[2] = tested on: Mus musculus; assay: Antitumor activity against ip implanted L1210 leukemia in mouse after ip administration of 20 mg/kg for 5 days expressed as increase in mean life span; details: 120 h, route intraperitoneal
How it was run: (§2)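 Drug was dissolved in 0.9% NaCl, diluted just before use and given ip once daily for 5 consecutive days, starting 24 h after transplant. ILS % = mean survival time of treated vs control mice, observed for 80 days.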

[3] = tested on: Mus musculus; assay: Antitumor activity against ip implanted L1210 leukemia in mouse after ip administration of 5 mg/kg for 5 days expressed as increase in mean life span; details: route intraperitoneal; for ILS: 5 mg/kg; how it was run: as §2
[4] = tested on: Mus musculus; assay: Number of survivors out of 6 ip implanted L1210 leukemia mouse tested after 80 days at 5 mg/kg; details: route intraperitoneal; how it was run: as §1
[5] = tested on: Mus musculus; assay: Number of survivors out of 6 ip implanted L1210 leukemia mouse tested after 80 days at 10 mg/kg; details: route intraperitoneal; how it was run: as §1
[6] = tested on: Mus musculus; assay: Antitumor activity against ip implanted L1210 leukemia in mouse after ip administration of 10 mg/kg for 5 days expressed as increase in mean life span; details: route intraperitoneal; for ILS: 10 mg/kg; for ILS at 10 mg/kg: Mus musculus, L1210, ip, 120 h; how it was run: as §2
[7] = tested on: Mus musculus; assay: Antitumor activity against ip implanted L1210 leukemia in mouse after ip administration of 40 mg/kg for 5 days expressed as increase in mean life span; details: 120 h, route intraperitoneal; how it was run: as §2
[8] = tested on: Mus musculus; assay: Number of survivors out of 6 ip implanted L1210 leukemia mouse tested after 80 days at 40 mg/kg; details: route intraperitoneal; how it was run: as §1

With Cc1c2cc[n+]([C@H]3OC[C@@H](O)[C@@H](O)[C@@H]3O)cc2c(C)c2c1[nH]c1ccc(O)cc12.[Br-] the Cures [1] was 3 and the ILS at 20 mg/kg [2] was over 606%.

Compound Cc1c2cc[n+]([C@H]3O[C@@H](CO)[C@H](O)[C@@H](O)[C@@H]3O)cc2c(C)c2c1[nH]c1ccc(O)cc12.[Br-] (stereo in doubt; 64b) has an ILS [3] of over 362% and a Cures ([4]; 5 mg/kg) of 2.

Compound Cc1c2cc[n+]([C@@H]3O[C@H](CO)[C@H](O)[C@H](O)[C@H]3O)cc2c(C)c2c1[nH]c1ccc(O)cc12.[Br-] has a Cures [1] of 4 and an ILS at 20 mg/kg [2] of over 729%.

Cc1c2cc[n+]([C@H]3O[C@@H](CO)[C@H](O)[C@@H](O)[C@@H]3O)cc2c(C)c2c1[nH]c1ccc(O)cc12.[Br-] (stereo in doubt; 64a) gave a Cures ([5]; 10 mg/kg) of 0 and an ILS [6] of 88%.

In the case of Cc1c2cc[n+](C3O[C@@H](C)[C@H](O)[C@@H](O)[C@H]3O)cc2c(C)c2c1[nH]c1ccccc12.[Br-] (some centres not stated), the ILS at 40 mg/kg [7] is reported as 40% and the Cures [8] is reported as 0.

Cc1c2cc[n+](C3OC(CO)C(O)C(O)C3O)cc2c(C)c2c1[nH]c1ccccc12.[Br-] (configuration not stated) showed an ILS at 40 mg/kg [7] of 39% and a Cures [8] of 0.

Work on Cc1c2cc[n+]([C@@H]3OC[C@@H](O)[C@@H](O)[C@H]3O)cc2c(C)c2c1[nH]c1ccc(O)cc12.[Br-] yielded a Cures [5] of 2 and an ILS at 10 mg/kg [6] of over 396%.

For Cc1c2cc[n+]([C@H]3O[C@@H](CO)[C@H](O)[C@@H](O)[C@@H]3O)cc2c(C)c2c1[nH]c1ccc(O)cc12.[Br-] (stereo in doubt; 63b), the ILS [3] was 58% and the Cures ([4]; 5 mg/kg) was 0.

In the case of Cc1c2cc[n+](C3CC(O)C(CO)O3)cc2c(C)c2c1[nH]c1ccc(O)cc12.[Cl-] (configuration not stated), the Cures [5] is reported as 2 and the ILS at 10 mg/kg [6] is reported as over 390%.

With Cc1c2cc[n+]([C@H]3O[C@@H](CO)[C@H](O)[C@@H](O)[C@@H]3O)cc2c(C)c2c1[nH]c1ccc(O)cc12.[Br-] (stereo in doubt; 65) the Cures ([5]; 10 mg/kg) was 1 and the ILS [6] was over 212%.

Cc1c2cc[n+](C3OC(C(N)=O)C(O)C(O)C3O)cc2c(C)c2c1[nH]c1ccc(O)cc12.[Br-] (configuration not stated) gave an ILS at 5 mg/kg ([3]; Mus musculus, L1210, ip, 120 h) of 49% and a Cures [4] of 0.
